Reference: ChEMBL document CHEMBL1275591, “Cellular pharmacodynamics of the novel biaryloxazolidinone radezolid: studies with infected phagocytic and nonphagocytic cells, using Staphylococcus aureus, Staphylococcus epidermidis, Listeria monocytogenes, and Legionella pneumophila” (Antimicrob Agents Chemother, 2010)
In brackets after ≈: the same amount, converted by molar mass.

Columns and labels:
Staphylococcus aureus [1] = assay: Antimicrobial activity against linezolid resistant methicillin-susceptible Staphylococcus aureus SA040L after 24 hrs; format: functional
Staphylococcus aureus [2] = assay: Antimicrobial activity against hospital acquired methicillin-resistant Staphylococcus aureus ATCC 33591 after 24 hrs; format: functional; settings: ATCC 33591, 24 h
Staphylococcus aureus [3] = assay: Antimicrobial activity against Linezolid resistant hospital acquired methicillin-resistant Staphylococcus aureus SA238L after 24 hrs; format: functional
Staphylococcus aureus [4] = assay: Antimicrobial activity against hospital acquired methicillin-resistant, vancomycin resistant Staphylococcus aureus VRS1 after 24 hrs; format: functional; settings: VRS1, 24 h
Staphylococcus aureus [5] = assay: Antimicrobial activity against hospital acquired methicillin-resistant, vancomycin resistant Staphylococcus aureus VRS2 after 24 hrs; format: functional; settings: VRS2, 24 h
[6] = system: Staphylococcus epidermidis; assay: Antimicrobial activity against Staphylococcus epidermidis SA362 after 24 hrs; format: functional; settings: SA362, 24 h
Listeria monocytogenes [7] = assay: Antimicrobial activity against Listeria monocytogenes EGD after 24 hrs; format: functional
Legionella pneumophila [8] = assay: Antimicrobial activity against Legionella pneumophila ATCC 33153 after 48 hrs; format: functional; settings: ATCC 33153, 48 h
Staphylococcus aureus [9] = assay: Antimicrobial activity against Staphylococcus aureus infected in THP1 cells after 24 hrs; format: functional, organism-based; settings: THP-1, 24 h
Procedure, shortened: (§1)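 Bacteria were phagocytosed by human THP-1 macrophage-like cells, then exposed to a range of drug concentrations for a fixed time: 24 h for S. aureus, S. epidermidis and L. monocytogenes, 48 h for L. pneumophila. Change in CFU versus the initial inoculum was fitted with a sigmoidal curve to give Emin, Emax (relative maximal efficacy), EC50 and static concentration (Cs).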

[10] = system: Staphylococcus epidermidis; assay: Antimicrobial activity against Staphylococcus epidermidis infected in THP1 cells after 24 hrs; format: functional, organism-based; settings: THP-1, 24 h; procedure, shortened: as §1
Listeria monocytogenes [11] = assay: Antimicrobial activity against Listeria monocytogenes infected in THP1 cells after 24 hrs; format: functional, organism-based; settings: THP-1, 24 h; procedure, shortened: as §1
Legionella pneumophila [12] = assay: Antimicrobial activity against Legionella pneumophila ATCC 33153 infected in THP1 cells after 48hrs; format: functional, organism-based; settings: ATCC 33153, THP-1, 48 h; procedure, shortened: as §1
Staphylococcus aureus [13] = assay: Bacteriostatic activity against Staphylococcus aureus infected in THP1 cells after 24 hrs; format: functional, THP-1; procedure, shortened: as §1
[14] = system: Staphylococcus epidermidis; assay: Bacteriostatic activity against Staphylococcus epidermidis infected in THP1 cells after 24 hrs; format: functional, THP-1; procedure, shortened: as §1
Listeria monocytogenes [15] = assay: Bacteriostatic activity against Listeria monocytogenes EGD infected in THP1 cells after 24 hrs; format: functional, THP-1; procedure, shortened: as §1
Legionella pneumophila [16] = assay: Bacteriostatic activity against Legionella pneumophila ATCC 33153 infected in THP1 cells after 48hrs; format: functional, THP-1; procedure, shortened: as §1
Staphylococcus aureus [17] = assay: Antimicrobial activity against linezolid-susceptible Staphylococcus aureus ATCC 25923 infected in THP1 cells assessed as log reduction in bacterial count after 24 hrs; format: functional, THP-1; procedure, shortened: as §1
Staphylococcus aureus [18] = assay: Antimicrobial activity against linezolid-susceptible Staphylococcus aureus ATCC 33591 infected in THP1 cells assessed as log reduction in bacterial count after 24 hrs; format: functional, THP-1; procedure, shortened: as §1
Staphylococcus aureus [19] = assay: Antimicrobial activity against linezolid-susceptible Staphylococcus aureus NRS384 infected in THP1 cells assessed as log reduction in bacterial count after 24 hrs; format: functional, THP-1; procedure, shortened: as §1
Staphylococcus aureus [20] = assay: Antimicrobial activity against linezolid-susceptible Staphylococcus aureus NRS18 infected in THP1 cells assessed as log reduction in bacterial count after 24 hrs; format: functional, THP-1; procedure, shortened: as §1
Staphylococcus aureus [21] = assay: Antimicrobial activity against linezolid-susceptible Staphylococcus aureus SA040 infected in THP1 cells assessed as log reduction in bacterial count after 24 hrs; format: functional, THP-1; procedure, shortened: as §1
Staphylococcus aureus [22] = assay: Antimicrobial activity against linezolid-susceptible Staphylococcus aureus SA238 infected in THP1 cells assessed as log reduction in bacterial count after 24 hrs; format: functional, THP-1; procedure, shortened: as §1
Staphylococcus aureus [23] = assay: Antimicrobial activity against linezolid-resistant Staphylococcus aureus SA040L infected in THP1 cells assessed as log reduction in bacterial count after 24 hrs; format: functional, THP-1; procedure, shortened: as §1
Staphylococcus aureus [24] = assay: Antimicrobial activity against linezolid-susceptible Staphylococcus aureus ATCC 25923 infected in THP1 cells after 24 hrs; format: functional, organism-based; settings: ATCC 25923, THP-1, 24 h; procedure, shortened: as §1
Staphylococcus aureus [25] = assay: Antimicrobial activity against linezolid-susceptible Staphylococcus aureus ATCC 33591 infected in THP1 cells after 24 hrs; format: functional, organism-based; settings: ATCC 33591, THP-1, 24 h; procedure, shortened: as §1
Staphylococcus aureus [26] = assay: Antimicrobial activity against linezolid-susceptible Staphylococcus aureus NRS384 infected in THP1 cells after 24 hrs; format: functional, organism-based; settings: NRS384, THP-1, 24 h; procedure, shortened: as §1
Staphylococcus aureus [27] = assay: Antimicrobial activity against linezolid-susceptible Staphylococcus aureus NRS18 infected in THP1 cells after 24 hrs; format: functional, organism-based; settings: NRS18, THP-1, 24 h; procedure, shortened: as §1
Staphylococcus aureus [28] = assay: Antimicrobial activity against linezolid-susceptible Staphylococcus aureus SA040 infected in THP1 cells after 24 hrs; format: functional, organism-based; settings: SA040, THP-1, 24 h; procedure, shortened: as §1
Staphylococcus aureus [29] = assay: Antimicrobial activity against linezolid-susceptible Staphylococcus aureus SA238 infected in THP1 cells after 24 hrs; format: functional, organism-based; settings: SA238, THP-1, 24 h; procedure, shortened: as §1
Staphylococcus aureus [30] = assay: Antimicrobial activity against linezolid-resistant Staphylococcus aureus SA040L infected in THP1 cells after 24 hrs; format: functional, organism-based; settings: THP-1, 24 h; procedure, shortened: as §1
Staphylococcus aureus [31] = assay: Antimicrobial activity against linezolid-resistant Staphylococcus aureus SA238L infected in THP1 cells after 24 hrs; format: functional, organism-based; settings: THP-1, 24 h; procedure, shortened: as §1
Staphylococcus aureus [32] = assay: Bacteriostatic activity against linezolid-susceptible Staphylococcus aureus ATCC 25923 infected in THP1 cells after 24 hrs; format: functional, THP-1
Procedure, shortened: (§2)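 Human THP-1 myelomonocytic (macrophage-like) cells infected with S. aureus, then exposed 24 h to a range of antibiotic concentrations. CFU change was measured against the initial inoculum. A sigmoidal dose-response curve was fitted to give Emin, Emax and EC50, and the apparent static concentration (Cs) was taken from the fit.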

Staphylococcus aureus [33] = assay: Bacteriostatic activity against linezolid-susceptible Staphylococcus aureus ATCC 33591 infected in THP1 cells after 24 hrs; format: functional, THP-1; procedure, shortened: as §2
Staphylococcus aureus [34] = assay: Bacteriostatic activity against linezolid-susceptible Staphylococcus aureus NRS384 infected in THP1 cells after 24 hrs; format: functional, THP-1; procedure, shortened: as §2
Staphylococcus aureus [35] = assay: Bacteriostatic activity against linezolid-susceptible Staphylococcus aureus NRS18 infected in THP1 cells after 24 hrs; format: functional, THP-1; procedure, shortened: as §2
Staphylococcus aureus [36] = assay: Bacteriostatic activity against linezolid-susceptible Staphylococcus aureus SA040 infected in THP1 cells after 24 hrs; format: functional, THP-1; procedure, shortened: as §2
Staphylococcus aureus [37] = assay: Bacteriostatic activity against linezolid-susceptible Staphylococcus aureus SA238 infected in THP1 cells after 24 hrs; format: functional, THP-1; procedure, shortened: as §2
Staphylococcus aureus [38] = assay: Bacteriostatic activity against linezolid-resistant Staphylococcus aureus SA040L infected in THP1 cells after 24 hrs; format: functional, THP-1; procedure, shortened: as §2
Staphylococcus aureus [39] = assay: Bacteriostatic activity against linezolid-resistant Staphylococcus aureus SA238L infected in THP1 cells after 24 hrs; format: functional, THP-1; procedure, shortened: as §2
Staphylococcus aureus [40] = assay: Antimicrobial activity against linezolid-susceptible Staphylococcus aureus SA238 infected in THP1 cells at pH 7.4 after 24 hrs; format: functional, organism-based; settings: SA238, THP-1, 24 h
Staphylococcus aureus [41] = assay: Antimicrobial activity against linezolid-susceptible Staphylococcus aureus SA238 infected in THP-1 cells at pH 5.5 after 24 hrs; format: functional, organism-based; settings: SA238, THP-1, 24 h
Staphylococcus aureus [42] = assay: Bacteriostatic activity against linezolid-susceptible Staphylococcus aureus SA238 infected in THP1 cells at pH 7.4 after 24 hrs; format: functional, THP-1
Staphylococcus aureus [43] = assay: Bacteriostatic activity against linezolid-susceptible Staphylococcus aureus SA238 infected in THP1 cells at pH 5.5 after 24 hrs; format: functional, THP-1
Staphylococcus aureus [44] = assay: Antimicrobial activity against linezolid-susceptible Staphylococcus aureus SA238 after 24 hrs; format: functional, organism-based; settings: SA238, 24 h
Staphylococcus aureus [45] = assay: Bacteriostatic activity against linezolid-susceptible Staphylococcus aureus SA238 after 24 hrs; format: functional
Procedure, shortened: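 Extracellular concentration-response in Mueller-Hinton broth over 24 h. Change in CFU was fitted to a sigmoidal function, and the apparent static concentration (Cs) was derived from the fit.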

Staphylococcus aureus [46] = assay: Antimicrobial activity against linezolid-resistant Staphylococcus aureus SA238L infected in THP1 cells assessed as log reduction in bacterial count after 24 hrs; format: functional, THP-1; procedure, shortened: as §1

For `CC(=O)NC[C@H]1CN(c2ccc(N3CCOCC3)c(F)c2)C(=O)O1` [LINEZOLID], the MIC (Staphylococcus aureus [1]) was 16 µg/mL (≈ 47.4 µM), the MIC (Staphylococcus aureus [2]) was 1 µg/mL (≈ 2.96 µM) and the MIC (Staphylococcus aureus [3]) was 16 µg/mL (≈ 47.4 µM). For the same compound, the MIC (Staphylococcus aureus [4]) was 1 µg/mL (≈ 2.96 µM), the MIC (Staphylococcus aureus [5]) was 1 µg/mL (≈ 2.96 µM) and the MIC [6] was 1 µg/mL (≈ 2.96 µM). The MIC (Listeria monocytogenes [7]) was 1 µg/mL (≈ 2.96 µM), the MIC (Legionella pneumophila [8]) was 4 µg/mL (≈ 11.9 µM) and the EC50 (Staphylococcus aureus [9]) was 0.63 µg/mL (≈ 1.87 µM). It also gave an EC50 [10] of 2.99 µg/mL (≈ 8.86 µM), an EC50 (Listeria monocytogenes [11]) of 0.62 µg/mL (≈ 1.84 µM) and an EC50 (Legionella pneumophila [12]) of 8.45 µg/mL (≈ 25 µM). For the same compound, the Activity (Staphylococcus aureus [13]) was 4.27 mg/L, the Activity [14] was 0.49 mg/L and the Activity (Listeria monocytogenes [15]) was 5.47 mg/L. It also gave an Activity (Legionella pneumophila [16]) of 5.14 mg/L, a log10cfu (Staphylococcus aureus [17]) of -0.37 and a log10cfu (Staphylococcus aureus [18]) of -0.39. The log10cfu (Staphylococcus aureus [19]) was -0.41, the log10cfu (Staphylococcus aureus [20]) was -0.69 and the log10cfu (Staphylococcus aureus [21]) was -0.91. For the same compound, the log10cfu (Staphylococcus aureus [22]) was -0.42, the log10cfu (Staphylococcus aureus [23]) was -0.69 and the EC50 (Staphylococcus aureus [24]) was 0.63 µg/mL (≈ 1.87 µM). For the same compound, the EC50 (Staphylococcus aureus [25]) was 0.47 µg/mL (≈ 1.39 µM), the EC50 (Staphylococcus aureus [26]) was 0.4 µg/mL (≈ 1.19 µM) and the EC50 (Staphylococcus aureus [27]) was 0.84 µg/mL (≈ 2.49 µM). For the same compound, the EC50 (Staphylococcus aureus [28]) was 0.63 µg/mL (≈ 1.87 µM), the EC50 (Staphylococcus aureus [29]) was 0.7 µg/mL (≈ 2.07 µM) and the EC50 (Staphylococcus aureus [30]) was 2.78 µg/mL (≈ 8.24 µM). For the same compound, the EC50 (Staphylococcus aureus [31]) was 0.29 µg/mL (≈ 0.86 µM), the Activity (Staphylococcus aureus [32]) was 4.27 mg/L and the Activity (Staphylococcus aureus [33]) was 2.95 mg/L. The Activity (Staphylococcus aureus [34]) was 2.3 mg/L, the Activity (Staphylococcus aureus [35]) was 2.77 mg/L and the Activity (Staphylococcus aureus [36]) was 1.59 mg/L. The Activity (Staphylococcus aureus [37]) was 4.55 mg/L, the Activity (Staphylococcus aureus [38]) was 10.15 mg/L and the Activity (Staphylococcus aureus [39]) was >100 mg/L. The EC50 (Staphylococcus aureus [40]) was 0.35 µg/mL (≈ 1.04 µM), the EC50 (Staphylococcus aureus [41]) was 0.18 µg/mL (≈ 0.534 µM) and the Activity (Staphylococcus aureus [42]) was 2.26 mg/L. For the same compound, the Activity (Staphylococcus aureus [43]) was 1.09 mg/L, the EC50 (Staphylococcus aureus [44]) was 0.7 µg/mL (≈ 2.07 µM) and the Activity (Staphylococcus aureus [45]) was 4.55 mg/L. It also gave a log10cfu (Staphylococcus aureus [46]) of 0.27.
